Consider one molecule from ChEMBL document CHEMBL4725241, “Discovery of BMS-986235/LAR-1219: A Potent Formyl Peptide Receptor 2 (FPR2) Selective Agonist for the Prevention of Heart Failure” (J Med Chem, 2020).

pEC50: −log10 of the molar value. The source made the active and inactive calls. The calls are words filed in the database; no cut-off is given here.

The pEC50 is the negative decadic logarithm of the EC50, by convention in mol/L. Usually clearance stands for the rate of elimination divided by the concentration. The term Cmax denotes the peak of the concentration-time curve. By half-life is commonly meant how long it takes for the measured level to halve. One may read the AUC(0-inf) as the area under the concentration-time curve extrapolated to infinity. The bioavailability is dose-corrected exposure relative to a reference, in per cent.

The target in one data set is T1, fMet-Leu-Phe receptor (Homo sapiens, UniProt P21462).
T1 sequence (P21462 whole entry): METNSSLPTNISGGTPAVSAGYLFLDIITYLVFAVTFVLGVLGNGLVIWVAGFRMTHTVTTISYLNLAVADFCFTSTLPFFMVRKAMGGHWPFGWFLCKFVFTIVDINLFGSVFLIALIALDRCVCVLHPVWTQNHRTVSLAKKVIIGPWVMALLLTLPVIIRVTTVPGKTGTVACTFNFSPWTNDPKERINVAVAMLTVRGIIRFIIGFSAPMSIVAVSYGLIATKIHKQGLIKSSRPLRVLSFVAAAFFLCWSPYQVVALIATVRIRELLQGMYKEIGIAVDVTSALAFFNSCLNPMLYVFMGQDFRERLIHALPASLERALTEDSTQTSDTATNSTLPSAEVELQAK
Description: Agonist activity at human FPR1 expressed in CHO cells assessed as reduction cAMP accumulation incubated for 1 hr by TR-FRET assay. Type of data set: functional, cell-based. The essentials:
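CHO cells overexpressing the receptor were used, 2,000 hFPR2 or 4,000 hFPR1 cells/well. Cells were incubated 30 min at room temperature with compound (1.7 nM-100 µM, 1% DMSO), IBMX 200 µM and forskolin (5 µM for FPR2, 10 µM for FPR1) in DPBS/0.1% BSA. cAMP was read by HTRF after 1 h lysis against a standard curve. Data were fitted to a 4-parameter logistic, average of ≥2 occasions.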
On the technique in general: Cyclic AMP is a second messenger, typically raised through Gs and lowered through Gi signalling.

The target of data set [1] is T2, Formyl peptide receptor 2 (Mus musculus, UniProt O88536).
T2 sequence (O88536 whole entry): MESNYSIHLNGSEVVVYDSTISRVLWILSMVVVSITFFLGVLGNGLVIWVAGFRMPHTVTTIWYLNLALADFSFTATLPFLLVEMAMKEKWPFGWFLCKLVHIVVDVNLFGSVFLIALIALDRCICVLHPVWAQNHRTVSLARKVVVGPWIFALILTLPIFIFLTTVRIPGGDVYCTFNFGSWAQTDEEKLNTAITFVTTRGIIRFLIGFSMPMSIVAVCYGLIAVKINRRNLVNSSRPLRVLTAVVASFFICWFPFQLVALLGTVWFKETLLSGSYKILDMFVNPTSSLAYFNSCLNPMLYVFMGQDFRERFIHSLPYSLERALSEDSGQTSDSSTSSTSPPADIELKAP
Description: Agonist activity at mouse FPR2 expressed in CHO cells assessed as reduction cAMP accumulation incubated for 1 hr by TR-FRET assay. Type of data set: cell-based.

Data set [2] concerns CHO. Put plainly: Selectivity ratio of agonist activity at human FPR1 expressed in CHO cells to agonist activity at human FPR2 expressed in CHO cells. Type of data set: cell-based. A digest of the protocol: (§1)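 Ratio of FPR1 to FPR2 EC50 from the CHO-cell forskolin/IBMX cAMP HTRF assay, 30 min at room temperature, 4-parameter logistic fit.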
Data set [3] has as its system CHO. Put plainly: Selectivity ratio of agonist activity at mouse FPR1 expressed in CHO cells to agonist activity at mouse FPR2 expressed in CHO cells. Type of data set: cell-based. The essentials: as §1
Data set [4] deals with Mus musculus. Description: Cardioprotective activity in C57BL/6 mouse model of LAD coronary artery ligation-induced myocardial infarction assessed as reduction in LV chamber area at 0.3 mg/kg, po and measured after 28 days. The format is functional, organism-based. The conditions noted are these: time 28.0 day. A digest of the protocol:
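Male C57BL/6 mice (10-12 weeks) underwent permanent LAD ligation under ketamine/xylazine, with shams having an untightened suture. Compound (0.3 mg/kg/d) or vehicle was given by oral gavage once daily (5 mL/kg) from post-MI day 4 for 24 days. Endpoints were taken at 28 days post-MI; scar length was quantified from LV cross sections.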

The nature of data set [5]: Volume of distribution at steady state in Beagle dog at 1 mg/kg, iv by LC-MS/MS analysis. Type of data set: ADME, organism-based, Canis lupus familiaris. The conditions noted are these: in vivo, read-out: Vdss. The essentials: (§2)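 Male animals received intravenous solution in DMSO/PEG400/saline (5/47.5/47.5). EDTA plasma was extracted with methanol/acetonitrile (1:1) plus internal standard and quantified by LC-MS/MS. AUC0-inf was calculated by the trapezoidal rule with terminal-phase kel extrapolation.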

Data set [6] can be described thus: Total clearance in Crl:CD(SD) rat at 1 mg/kg, iv by LC-MS/MS analysis. The format is ADME, organism-based. The conditions noted are these: in vivo. The essentials: as §2
Data set [7] can be described thus: Total clearance in Beagle dog at 1 mg/kg, iv by LC-MS/MS analysis. Type of data set: ADME, organism-based, Canis lupus familiaris. To be noted: in vivo. The essentials:
as §2

Data set [8] can be described thus: Cmax in Crl:CD(SD) rat at 1 mg/kg, po by LC-MS/MS analysis. Also on record: route oral, dose 1 mg/kg. The format is ADME, organism-based. The conditions noted are these: in vivo. A digest of the protocol:
(§3)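 Male animals dosed orally with a suspension in 0.5% MC. Blood was taken into EDTA 2K capillaries and plasma was stored frozen. Plasma was mixed with methanol/acetonitrile (1:1) plus internal standard, centrifuged, and drug was measured by LC-MS/MS. AUC0-inf was obtained by the trapezoidal rule, extrapolated with kel from the terminal phase. t1/2 = ln2/kel.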

Data set [9] can be described thus: Cmax in Beagle dog at 1 mg/kg, po by LC-MS/MS analysis. Type of data set: ADME, organism-based, Canis lupus familiaris. Also on record: route oral, dose 1 mg/kg. The conditions noted are these: in vivo. The essentials: as §3
A short description of data set [10]: Half life in BALB/cCrSlc mouse at 1 mg/kg, po by LC-MS/MS analysis. Type of data set: ADME, organism-based. The conditions noted are these: in vivo. The essentials:
as §3

Data set [11] in a line: AUC (0 to infinity) in BALB/cCrSlc mouse at 1 mg/kg, po by LC-MS/MS analysis. The format is ADME, organism-based. Also on record: time infinity, route oral, dose 1 mg/kg. To be noted: in vivo. The essentials:
as §3

The nature of data set [12]: AUC (0 to infinity) in Crl:CD(SD) rat at 1 mg/kg, po by LC-MS/MS analysis. Type of data set: ADME, organism-based. Also on record: time infinity, route oral, dose 1 mg/kg. The conditions noted are these: in vivo. A digest of the protocol:
as §3

A short description of data set [13]: AUC (0 to infinity) in Beagle dog at 1 mg/kg, po by LC-MS/MS analysis. The format is ADME, organism-based, Canis lupus familiaris. Also on record: route oral, time infinity, dose 1 mg/kg. The conditions noted are these: in vivo. The essentials: as §3
The nature of data set [14]: AUC (0 to infinity) in cynomolgus monkey at 3 mg/kg, po by LC-MS/MS analysis. The format is ADME, organism-based, Macaca fascicularis. Also on record: time infinity, route oral, dose 3 mg/kg. To be noted: in vivo. A digest of the protocol: as §3
A short description of data set [15]: Oral bioavailability in Crl:CD(SD) rat at 1 mg/kg by LC-MS/MS analysis. Type of data set: ADME, organism-based. To be noted: in vivo. The essentials:
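Oral bioavailability = (AUC0-inf,po/dose po)/(AUC0-inf,iv/dose iv) × 100. Oral dosing used a 0.5% MC suspension. IV dosing used a DMSO/PEG400/saline (5/47.5/47.5) solution, with CD1(ICR) mice for the iv arm. Plasma drug levels were measured by LC-MS/MS after methanol/acetonitrile extraction with internal standard.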

Data set [16] is described as follows: Clearance in human liver microsome at 0.1 umol/l and measured for 60 mins by LC-MS/MS analysis. The format is ADME. The conditions noted are these: microsomes, 1 h, 0.1 µM, dose 0.1 µmol/L. A digest of the protocol: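 Liver microsomes (1 mg protein/mL final) with an NADPH regenerating system were preincubated 5 min at 37°C, then given 0.1 µmol/L compound. Samples were taken at 0-60 min, quenched in methanol/acetonitrile with internal standard, and analysed by LC-MS/MS. Runs were in triplicate. kel came from 5-30 min points. CLint = kel/protein concentration (mL/min/mg protein).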
On the technique in general: Microsomes from liver hold many membrane-bound enzymes, among them those of drug oxidation.

Data set [17] in a line: Clearance in dog hepatocytes at 0.1 umol/l and measured for 6 hrs by LC-MS/MS analysis. The format is ADME, cell-based, Canis lupus familiaris, Hepatocyte. To be noted: dose 0.1 µmol/L, read-out: CLH. A digest of the protocol: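 Hepatocytes (1 × 10⁶ cells/mL) in modified Krebs–Henseleit buffer were preincubated 5 min at 37°C, then given 0.1 µmol/L compound. Samples were taken at 0, 1, 2, 4 and 6 h and analysed by LC-MS/MS, in duplicate. kel came from 0-2 h points. CLint was scaled by hepatocellularity and liver weight (mL/min/kg).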

The subject of data set [18] is Mus musculus. Description: Antiinflammatory activity in mouse assessed as increase in LPS-induced IL-10 expression at 0.3 mg/kg, po.

Consider `COc1cc(F)c([C@@H]2CNC(=O)[C@H]2NC(=O)Nc2ccccc2)c(F)c1` [BMS-986235], for which the pEC50 on fMet-Leu-Phe receptor was 6.40; in data set [1] it was 9.30. Besides, the Ratio EC50 in the data set on CHO [2] stood at 80; in the data set with CHO [3], 1000. Also, the result in the data set with Mus musculus [4] and in the data set on Mus musculus [18] was Active. Also, the Vd in data set [5] was determined as 0.98 L/kg. Also, the values for the clearance in data set [6] and in data set [7] were 49 mL/min/kg and 6.6 mL/min/kg, respectively. The figures for the Cmax in data set [8] and in data set [9] were 240 nM and 820 nM, respectively. The molecule also gave a half-life in data set [10] of 40.8 min. Moreover, the AUC(0-inf) in data set [11] amounted to 0.12 µM·h; in data set [12], 0.64 µM·h; in [13] it was 5.7 µM·h; in data set [14], 5.8 µM·h. Moreover, the bioavailability in data set [15] was found to be 67%. In data set [16], this molecule came in with a CLH of 3.3 µL/min/mg. In [17], the CLint scaled at 0.1 µM amounted to 50 mL/min/kg.
